Activity calls are given as the source filed them. No cut-off for these calls is given here.
Tests used:
Aurora kinase B = Aurora kinase B (Homo sapiens, UniProt Q96GD4); assay: Inhibition of human Aurora B by in vitro inhibition assay
Aurora kinase A = target: T1, Aurora kinase A (Homo sapiens, UniProt O14965); assay: Inhibition of human Aurora A
T1 sequence (O14965 whole entry): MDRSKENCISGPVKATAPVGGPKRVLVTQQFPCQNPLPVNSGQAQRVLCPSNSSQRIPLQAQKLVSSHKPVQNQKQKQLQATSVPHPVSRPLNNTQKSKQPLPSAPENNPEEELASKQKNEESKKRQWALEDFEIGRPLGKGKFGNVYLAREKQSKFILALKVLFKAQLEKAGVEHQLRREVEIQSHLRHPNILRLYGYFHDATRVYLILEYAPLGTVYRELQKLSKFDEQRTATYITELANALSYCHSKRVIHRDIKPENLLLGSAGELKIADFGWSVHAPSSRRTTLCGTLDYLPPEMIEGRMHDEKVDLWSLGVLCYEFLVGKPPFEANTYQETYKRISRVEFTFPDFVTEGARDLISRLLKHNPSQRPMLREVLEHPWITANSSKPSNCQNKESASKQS

A549 [1] = assay: Antiproliferative activity against human A549 cells after 6 to 7 days by celltiter-glo luminescence assay in absence of 70% human serum albumin; type: functional, cell-based
A549 [2] = assay: Selectivity ratio of EC50 for human A549 cells in presence of 70% human serum albumin to EC50 for human A549 cells in absence of 70% human serum albumin; type: functional
[3] = target: Hepatocyte growth factor receptor (Homo sapiens, UniProt P08581); assay: Inhibition of MET
Chain of Hepatocyte growth factor receptor (P08581 whole entry): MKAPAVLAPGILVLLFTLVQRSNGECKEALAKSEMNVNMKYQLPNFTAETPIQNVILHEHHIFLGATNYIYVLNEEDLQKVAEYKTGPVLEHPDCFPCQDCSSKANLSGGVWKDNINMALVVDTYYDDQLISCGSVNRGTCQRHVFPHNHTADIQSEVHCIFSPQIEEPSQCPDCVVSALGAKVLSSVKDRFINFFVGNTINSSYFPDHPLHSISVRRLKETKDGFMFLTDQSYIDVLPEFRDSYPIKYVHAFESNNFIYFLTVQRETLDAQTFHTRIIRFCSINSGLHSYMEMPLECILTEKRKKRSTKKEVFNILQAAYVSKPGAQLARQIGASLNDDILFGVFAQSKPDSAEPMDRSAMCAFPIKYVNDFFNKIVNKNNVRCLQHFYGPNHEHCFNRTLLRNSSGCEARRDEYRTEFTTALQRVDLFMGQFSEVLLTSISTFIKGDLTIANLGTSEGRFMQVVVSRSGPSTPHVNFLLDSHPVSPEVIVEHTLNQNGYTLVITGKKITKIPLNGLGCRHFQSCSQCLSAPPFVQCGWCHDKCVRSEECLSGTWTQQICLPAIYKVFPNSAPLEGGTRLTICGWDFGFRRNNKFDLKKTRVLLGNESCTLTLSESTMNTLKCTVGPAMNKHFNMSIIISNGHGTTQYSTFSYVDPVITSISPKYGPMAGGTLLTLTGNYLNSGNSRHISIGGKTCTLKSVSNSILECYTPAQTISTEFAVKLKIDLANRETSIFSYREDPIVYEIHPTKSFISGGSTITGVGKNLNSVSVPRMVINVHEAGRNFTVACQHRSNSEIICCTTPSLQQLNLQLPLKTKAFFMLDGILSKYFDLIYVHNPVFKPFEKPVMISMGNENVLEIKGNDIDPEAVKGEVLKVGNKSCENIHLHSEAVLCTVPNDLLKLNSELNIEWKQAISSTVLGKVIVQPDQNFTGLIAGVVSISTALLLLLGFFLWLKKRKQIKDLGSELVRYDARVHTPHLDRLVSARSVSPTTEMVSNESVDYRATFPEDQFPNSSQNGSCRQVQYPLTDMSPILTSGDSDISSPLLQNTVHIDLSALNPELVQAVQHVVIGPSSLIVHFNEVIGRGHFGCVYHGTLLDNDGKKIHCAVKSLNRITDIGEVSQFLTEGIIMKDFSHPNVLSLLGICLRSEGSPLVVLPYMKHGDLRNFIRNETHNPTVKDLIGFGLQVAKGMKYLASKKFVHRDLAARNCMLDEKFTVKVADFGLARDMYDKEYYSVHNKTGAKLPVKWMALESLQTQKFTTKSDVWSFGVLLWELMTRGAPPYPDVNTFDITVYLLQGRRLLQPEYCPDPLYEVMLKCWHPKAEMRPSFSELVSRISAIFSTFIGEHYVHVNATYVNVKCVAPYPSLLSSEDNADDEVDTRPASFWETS

[4] = target: Tyrosine-protein kinase Lck (Homo sapiens) (UniProt P06239); assay: Inhibition of LCK
Chain of Tyrosine-protein kinase Lck (Homo sapiens) (P06239 2-509 limits assumed): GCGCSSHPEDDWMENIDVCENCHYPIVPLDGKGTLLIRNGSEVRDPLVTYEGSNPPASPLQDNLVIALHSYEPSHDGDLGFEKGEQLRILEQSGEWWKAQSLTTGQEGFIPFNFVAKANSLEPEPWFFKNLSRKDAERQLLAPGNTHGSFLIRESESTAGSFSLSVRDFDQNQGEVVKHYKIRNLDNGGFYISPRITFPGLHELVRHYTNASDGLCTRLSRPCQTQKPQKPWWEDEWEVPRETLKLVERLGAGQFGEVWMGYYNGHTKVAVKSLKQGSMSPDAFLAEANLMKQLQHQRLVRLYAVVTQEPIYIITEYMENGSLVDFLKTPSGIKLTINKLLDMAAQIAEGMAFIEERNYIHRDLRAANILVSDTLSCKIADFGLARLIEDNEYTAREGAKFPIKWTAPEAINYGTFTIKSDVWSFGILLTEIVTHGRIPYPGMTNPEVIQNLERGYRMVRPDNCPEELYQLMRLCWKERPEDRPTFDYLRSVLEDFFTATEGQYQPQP

Homo sapiens = species on record: Homo sapiens; assay: Selectivity ratio of IC50 for human Aurora A to IC50 for human Aurora B
[5] = Inhibition of ROCK
Method in brief: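 Part of a 328 human protein and lipid kinase selectivity panel run as in vitro activity or binding assays.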

Aurora kinase C = target: T2, Aurora kinase C (Homo sapiens, UniProt Q9UQB9); assay: Competitive inhibition of Aurora C ATP binding site
T2 sequence (Q9UQB9 whole entry): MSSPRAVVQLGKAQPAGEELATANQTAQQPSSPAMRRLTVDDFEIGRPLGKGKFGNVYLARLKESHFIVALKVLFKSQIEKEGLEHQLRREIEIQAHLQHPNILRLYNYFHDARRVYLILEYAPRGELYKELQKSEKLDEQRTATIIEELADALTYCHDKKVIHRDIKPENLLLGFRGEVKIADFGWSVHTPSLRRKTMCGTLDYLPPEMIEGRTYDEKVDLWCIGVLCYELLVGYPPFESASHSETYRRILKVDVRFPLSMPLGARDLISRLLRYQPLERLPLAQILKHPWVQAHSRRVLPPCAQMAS

Chain of Aurora kinase B (Q96GD4 whole entry): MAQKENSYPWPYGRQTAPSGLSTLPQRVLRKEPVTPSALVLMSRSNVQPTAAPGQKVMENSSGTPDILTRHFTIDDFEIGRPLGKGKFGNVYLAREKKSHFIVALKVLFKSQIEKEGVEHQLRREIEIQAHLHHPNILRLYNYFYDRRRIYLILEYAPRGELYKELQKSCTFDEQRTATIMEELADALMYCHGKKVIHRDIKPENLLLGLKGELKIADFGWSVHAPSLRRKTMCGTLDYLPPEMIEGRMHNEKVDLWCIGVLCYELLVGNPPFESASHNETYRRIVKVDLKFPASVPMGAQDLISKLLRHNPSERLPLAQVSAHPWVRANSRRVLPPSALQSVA

SMILES	IC50 (Aurora kinase B)	IC50 (Aurora kinase A)	EC50 (A549 [1])	inhibition [3]	inhibition [4]	Ratio IC50 (Homo sapiens)	inhibition [5]	IC50 (Aurora kinase C)	Ratio EC50 (A549 [2])
CCn1cc(-c2ccnc3[nH]c(-c4cccc(CN(C)C)c4)cc23)c(-c2ccc(NC(=O)Nc3ccccc3)cc2)n1	0.02 µM	0.053 µM	0.014 µM	Active	Active	3	Active	–	10
CCn1cc(-c2ccnc3[nH]c(-c4ccc(NC(C)=O)cc4)cc23)c(-c2ccc(NC(=O)Nc3ccccc3)cc2)n1	0.044 µM	0.062 µM	0.11 µM	–	–	–	–	–	10
O=C(Nc1ccccc1)Nc1ccc(-c2nn(CC(F)(F)F)cc2-c2ccnc3[nH]ccc23)cc1	0.016 µM	2.15 µM	0.326 µM	–	–	–	–	–	–
O=C(Nc1ccccc1)Nc1ccc(-c2nn(CC(=O)N3CCOCC3)cc2-c2ccnc3[nH]ccc23)cc1	0.085 µM	6.81 µM	> 20 µM	–	–	–	–	–	–
CCn1cc(-c2ccnc3[nH]c(CNCCN4CCOCC4)cc23)c(-c2ccc(NC(=O)Nc3ccccc3)cc2)n1	0.022 µM	2.44 µM	2.86 µM	–	–	–	–	–	10
CCN(CCCOc1ccc2c(Nc3cc(CC(=O)Nc4cccc(F)c4)n[nH]3)ncnc2c1)CCOP(=O)(O)O [BARASERTIB]	–	–	–	–	–	–	–	0.017 µM	–
CCn1cc(-c2ccnc3[nH]c(-c4cccc(NC(C)=O)c4)cc23)c(-c2ccc(NC(=O)Nc3ccccc3)cc2)n1	0.044 µM	0.126 µM	0.156 µM	–	–	–	–	–	10
CC(C)(C)n1ncc(-c2ccnc3[nH]ccc23)c1-c1ccc(NC(=O)Nc2ccccc2)cc1	0.04 µM	5.77 µM	0.89 µM	–	–	–	–	–	–
O=C(Nc1ccccc1)Nc1ccc(-c2n[nH]cc2-c2ccnc3[nH]ccc23)cc1	0.032 µM	3.85 µM	12.8 µM	–	–	–	–	–	–
CCn1cc(-c2ccnc3[nH]c(-c4ccc(CN5CCOCC5)cc4)cc23)c(-c2ccc(NC(=O)Nc3ccccc3)cc2)n1	0.066 µM	0.059 µM	0.017 µM	–	–	–	–	–	10
CCn1ncc(-c2ccnc3[nH]ccc23)c1-c1ccc(NC(=O)Nc2ccccc2)cc1	0.025 µM	5.6 µM	1.59 µM	–	–	–	–	–	–
CCn1cc(-c2ccnc3[nH]c(-c4cccc(CN5CCCC5)c4)cc23)c(-c2ccc(NC(=O)Nc3ccccc3)cc2)n1	0.011 µM	0.022 µM	0.012 µM	–	–	–	–	–	10

Continued, in another order:

IC50 (Aurora kinase B)	IC50 (Aurora kinase A)	EC50 (A549 [1])	inhibition [3]	inhibition [4]	Ratio IC50 (Homo sapiens)	inhibition [5]	IC50 (Aurora kinase C)	SMILES	Ratio EC50 (A549 [2])
0.001 µM	0.377 µM	9.61 µM	–	–	–	–	–	O=C(Nc1ccccc1)Nc1ccc(-c2nn(CC(O)CO)cc2-c2ccnc3[nH]ccc23)cc1 (stereo unspecified)	–
0.003 µM	0.792 µM	2.63 µM	–	–	–	–	–	O=C(Nc1ccccc1)Nc1ccc(-c2nn(CCO)cc2-c2ccnc3[nH]ccc23)cc1	–
0.008 µM	0.228 µM	0.638 µM	–	–	–	–	–	CCn1cc(-c2ccnc3[nH]c(C(=O)NCCCN4CCN(C)CC4)cc23)c(-c2ccc(NC(=O)Nc3ccccc3)cc2)n1	10
0.0021 µM	0.366 µM	0.007 µM	–	–	–	–	–	CCn1cc(-c2ccnc3[nH]c(-c4cccc(CN5CCCC5)c4)cc23)c(-c2ccc(NC(=O)N(C)C)cc2)n1	–
0.0047 µM	0.495 µM	0.018 µM	–	–	–	–	–	CCn1cc(-c2ccnc3[nH]c(-c4cccc(CN5CCOCC5)c4)cc23)c(-c2ccc(NC(=O)N(C)C)cc2)n1	–
0.0015 µM	0.042 µM	0.008 µM	–	–	–	–	–	CCNC(=O)Nc1ccc(-c2nn(CC)cc2-c2ccnc3[nH]c(-c4ccc(CN5CCCC5)cc4)cc23)cc1	–
0.0081 µM	0.25 µM	0.009 µM	–	–	–	–	–	CCn1cc(-c2ccnc3[nH]c(-c4ccc(CN5CCOCC5)cc4)cc23)c(-c2ccc(NC(=O)N(C)C)cc2)n1	–
0.003 µM	0.128 µM	0.012 µM	–	–	42	–	–	CCNC(=O)Nc1ccc(-c2nn(CC)cc2-c2ccnc3[nH]c(-c4cccc(CN(C)C)c4)cc23)cc1	–
0.0017 µM	0.039 µM	0.006 µM	–	–	–	–	–	CCNC(=O)Nc1ccc(-c2nn(CC)cc2-c2ccnc3[nH]c(-c4ccc(CN(C)C)cc4)cc23)cc1	–
0.005 µM	0.07 µM	0.026 µM	–	–	–	–	–	CCNC(=O)Nc1ccc(-c2nn(CC)cc2-c2ccnc3[nH]c(-c4cccc(CN5CCOCC5)c4)cc23)cc1	–

Reference: ChEMBL document CHEMBL1157791, “Discovery of GSK1070916, a potent and selective inhibitor of Aurora B/C kinase” (J Med Chem, 2010)
